Measured values of several laboratories.
Protocols differ between the studies behind these lines.
Medium: plasma

SMILES	system	conditions	Cmax
COc1cc2c(Nc3ccc(Br)cc3F)ncnc2cc1OCC1CCN(C)CC1	human	oral, 65 mg/m², multiple doses, once daily, steady state, patients	868 ng/mL
CCCCC[C@H](O)CC[C@@H]1[C@H]2Cc3cccc(OCC(=O)O)c3C[C@H]2C[C@H]1O	human	inhaled, 36 µg, single dose, healthy volunteers	0.87 ng/mL
CNCc1ccc(-c2[nH]c3cc(F)cc4c3c2CCNC4=O)cc1	human	oral, 600 mg, multiple doses, twice daily, steady state	2650 ng/mL
COc1cc2c(cc1OC)CN(CCc1ccc(NC(=O)c3cc(OC)c(OC)cc3NC(=O)c3cnc4ccccc4c3)cc1)CC2	human	intravenous, 1.5 mg/kg, patients	2300 nM
C[C@@]1(c2cc(NC(=O)c3ccc(C#N)cn3)ccc2F)C=CSC(N)=N1	male human	oral, 1 mg, single dose	6.72 ng/mL
FC(F)(F)c1ccc(CNc2ccc(Cc3c[nH]c4ncc(Cl)cc34)cn2)cn1	human	oral, 1600 mg, multiple doses, patients	8770 ng/mL
Cc1ccc(C(=O)N(CCCN)[C@@H](c2oc3cc(Cl)ccc3c(=O)c2Cc2ccccc2)C(C)C)cc1	human	intravenous, 2 mg/m², single dose, patients, infusion	233 ng/mL
COc1ccc([C@@H]2CN(C(=O)[C@@H](O)CO)C[C@@]2(C)[C@@H](C)O)cc1OC1CN(c2ccc(C)cn2)C1	human	oral, 5 mg, single dose, healthy volunteers	213 ng/mL
COCCOc1cnc2ccn([C@H](C)c3nnc4c(F)cc(-c5cnn(C)c5)cn34)c(=O)c2c1	human	oral, 100 mg, multiple doses, once daily, patients	2300 ng/mL
NS(=O)(=O)NCCNc1nonc1C(=NO)Nc1ccc(F)c(Br)c1	human	oral, 500 mg, multiple doses, twice daily, steady state, patients	4820 nM
COc1cc(C(=O)NC2CCN(C)CC2)c(F)cc1Nc1ncc(C(F)(F)F)c(Oc2cccc3c2C(=O)N(C)C3)n1	human	oral, 100 mg, single dose, patients	1320 nM
CC(C)(Sc1ccncc1-c1ccc(C#N)c2ccccc12)C(=O)O	male human	oral, 5 mg, single dose, fed, healthy volunteers	45.7 ng/mL
CO[C@H]1CC[C@H](N2C(=O)CNc3ncc(-c4ccc(C(C)(C)O)nc4)nc32)CC1	human	oral, 7.5 mg, multiple doses, patients	50.8 ng/mL
CCO[C@H]1CCN(Cc2c(OC)cc(C)c3[nH]ccc23)[C@H](c2ccc(C(=O)O)cc2)C1	human	oral, 50 mg, multiple doses, twice daily, patients	1800 ng/mL
CCCOc1ccc([C@H]2CNC(=O)N2c2ccc3[nH]cnc3c2)cc1	human	oral, 200 mg, fasted, healthy volunteers	989 ng/mL
Cn1c(=O)oc2ccc(-c3ccc(C[C@@H](C#N)NC(=O)[C@@H]4CNCCCO4)cc3)cc21	male human	oral, 65 mg, single dose, healthy volunteers	1360 nM
Oc1cc(O)c2c(c1)O[C@@H](c1ccc(O)c(O)c1)[C@@H](O)C2	human	oral, 10 mg, single dose	0.4 ng/mL
CC(C)n1cc(C#N)c2cc(-n3cc(C(=O)O)cn3)ccc21	human	oral, 200 mg, single dose, fasted, healthy volunteers	8770 ng/mL
Nc1cc(C(F)(F)F)c(-c2cc(N3CCOCC3)nc(N3CCOCC3)n2)cn1	human	oral, 100 mg/day, patients	1080 ng/mL
CS(=O)(=O)CCNCc1ccc(-c2ccc3ncnc(Nc4ccc(OCc5cccc(F)c5)c(Cl)c4)c3c2)o1	human	oral, 500 mg, multiple doses, twice daily, steady state, patients	2370 ng/mL
O=C(Nc1c(Cl)cncc1Cl)c1ccc(OC(F)F)c(OCC2CC2)c1	human	oral, 0.375 mg, multiple doses, once daily, steady state	11.4 ng/mL
CCCCC1=NC2(CCCC2)C(=O)N1Cc1ccc(-c2ccccc2S(=O)(=O)Nc2noc(C)c2C)c(COCC)c1	human	oral, 800 mg, single dose, fasted, healthy volunteers	7650 ng/mL
CO[C@@H]1[C@H](OC(=O)N2CC(CCN3CCOCC3)C2)CC[C@]2(CO2)[C@H]1[C@@]1(C)O[C@@H]1CC=C(C)C	human	subcutaneous, 0.6 mg, single dose, healthy volunteers	2.28 ng/mL
CCn1c(=O)c(-c2cc(NC(=O)Nc3ccccc3)c(F)cc2Br)cc2cnc(NC)cc21	human	oral, 50 mg, single dose, patients	339 ng/mL
CCc1nc2c(C)cc(N3CCN(CC(=O)N4CC(O)C4)CC3)cn2c1N(C)c1nc(-c2ccc(F)cc2)c(C#N)s1	human	oral, 300 mg, fed, healthy volunteers	3300 ng/mL
CC(C)(O)c1ccccc1-c1ccc2[nH]c(/C=C/c3ccc(C(F)(F)F)cc3)nc2c1	male human	oral, 60 mg, single dose, fasted, healthy volunteers	177 ng/mL
N#CN1C[C@H](n2nc(-c3ccc(Oc4ccc(Cl)cn4)cc3)c(C(N)=O)c2N)CCC12CC2	human	oral, 600 mg, fasted	1060 ng/mL
CO[C@H]1/C=C\C=C(/C)C(=O)NC2=CC(=O)C(NCCN(C)C)=C(C[C@@H](C)C[C@H](OC)[C@H](O)[C@@H](C)/C=C(\C)[C@@H]1OC(N)=O)C2=O	human	intravenous, 27 mg/m², patients, infusion	443 ng/mL
Cn1cc(-c2ccc(S(=O)(=O)[C@@H]3C[C@@H](C(=O)NC4(C#N)CC4)N(C(=O)C4(C(F)(F)F)CC4)C3)c(C(F)(F)F)c2)cn1	human	oral, 100 mg, single dose, fed	946 ng/mL
